Assay results from different studies.
Each line is one published result; the experiments were not run side by side.
Target: NUAK family SNF1-like kinase 1 (NUAK1, Homo sapiens, UniProt O60285)
Residues used in one study (O60285 1-661): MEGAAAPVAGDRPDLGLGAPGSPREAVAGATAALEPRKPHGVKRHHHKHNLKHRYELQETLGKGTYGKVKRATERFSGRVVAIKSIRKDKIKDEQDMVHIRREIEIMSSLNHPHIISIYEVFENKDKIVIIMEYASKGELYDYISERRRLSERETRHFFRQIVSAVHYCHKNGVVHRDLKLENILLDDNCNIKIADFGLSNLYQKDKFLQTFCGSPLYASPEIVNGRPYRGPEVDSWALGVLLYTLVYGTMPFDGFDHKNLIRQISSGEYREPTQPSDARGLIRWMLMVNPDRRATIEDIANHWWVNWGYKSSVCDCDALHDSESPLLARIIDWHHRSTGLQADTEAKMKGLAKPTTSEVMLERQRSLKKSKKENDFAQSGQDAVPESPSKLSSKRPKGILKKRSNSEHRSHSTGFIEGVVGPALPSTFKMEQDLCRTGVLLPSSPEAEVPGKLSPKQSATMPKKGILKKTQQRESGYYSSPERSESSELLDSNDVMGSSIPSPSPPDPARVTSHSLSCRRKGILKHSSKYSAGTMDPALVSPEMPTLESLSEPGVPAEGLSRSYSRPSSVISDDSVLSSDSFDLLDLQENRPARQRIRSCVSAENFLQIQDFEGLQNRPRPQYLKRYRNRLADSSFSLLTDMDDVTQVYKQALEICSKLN

Compound	observed	technique	tested at	remaining binding [%]
CNC(=O)[C@@H]1CC[C@@H](n2c(-c3ccc4cnccc4c3)nc3ccc(C(=O)NCc4cccc(C(N)=O)c4)cc32)C1	binding	competition with immobilised ligand	1 µM	84
O=C(NCCCN1CCOCC1)c1ccc(Nc2ncc(Cl)c(-c3ccc(Cl)s3)n2)cc1	binding	competition with immobilised ligand	1 µM	0.9
CC(=O)N1CCC(c2ccc(C(=O)NC3=NCCN3)cc2C(F)(F)F)CC1	cell-free assay	competition with immobilised ligand	1 µM	98
COc1cnc(Nc2cccc(S(N)(=O)=O)c2)nc1N1CCN(c2ccccc2)C(=O)C1	binding	competition with immobilised ligand	1 µM	86
COc1ncc2cc3ccccc3nc2c1C#N	cell-free assay	competition with immobilised ligand	5 µM	87
O=C1CCc2cc(Nc3cc(OC4CCOCC4)c([N+](=O)[O-])cc3Cl)ccc2N1	cell-free assay	competition with immobilised ligand	1 µM	100
CN(CCCC(F)(F)F)c1nccc(-c2cnn3ncccc23)n1	binding	–	1 µM	100
O=C(NC[C@@H]1[C@H]2CN(C(=O)OCc3cc(C(F)(F)F)cc(C(F)(F)F)c3)C[C@@H]12)c1ccc2[nH]nnc2c1	cell-free assay	competition with immobilised ligand	1 µM	87
O=C(c1ccc(Nc2nccc(-c3cc4ccccc4s3)n2)cc1)N1CCC(N2CCCC2)CC1	binding	competition with immobilised ligand	1 µM	22
C[C@@H]1CCN(c2nccc(-c3cnn4ncccc34)n2)C1	binding	–	1 µM	93
CCC(=N\O)/C(C)=C/c1ccc(F)cc1	cell-free assay	competition with immobilised ligand	1 µM	100
c1cncc(-c2cccc(Nc3nccc(NC4CCCCC4)n3)c2)c1	binding	competition with immobilised ligand	10 µM	16
N[C@H]1CCN(c2nccc(-c3cnn4ncccc34)n2)C1	binding	–	1 µM	63
O=C(NCCCN1CCOCC1)c1ccc(Nc2nccc(-c3cc4ccccc4s3)n2)cc1	binding	competition with immobilised ligand	1 µM	13
CN(C)c1ncc(F)c(-c2cnn3ncccc23)n1	binding	–	1 µM	100
O=C(NCC1CCOCC1)c1n[nH]cc1NC(=O)c1c(F)cccc1F	binding	competition with immobilised ligand	1 µM	100
c1cnn2ncc(-c3ccnc(N4CCC45COC5)n3)c2c1	binding	–	1 µM	100
CCCCN(CCCC)C(=O)CN1C[C@@H](c2cc(OC)c3c(c2)OCO3)[C@H](C(=O)O)[C@H]1CC(C)(C)CCC	cell-free assay	competition with immobilised ligand	1 µM	82.4
